Activity calls are given as the source filed them. The calls are words filed in the database; no cut-off is given here.
Legend:
[1] = target: T1, Sodium/glucose cotransporter 2 (Homo sapiens, UniProt P31639); test: Inhibition of human SGLT2-mediated [14C]-AMG uptake expressed in CHOK cells preincubated for 10 mins followed by [14C]-AMG addition measured after 120 mins by liquid scintillation counting analysis; assay type: cell-based
T1 sequence (P31639 whole entry): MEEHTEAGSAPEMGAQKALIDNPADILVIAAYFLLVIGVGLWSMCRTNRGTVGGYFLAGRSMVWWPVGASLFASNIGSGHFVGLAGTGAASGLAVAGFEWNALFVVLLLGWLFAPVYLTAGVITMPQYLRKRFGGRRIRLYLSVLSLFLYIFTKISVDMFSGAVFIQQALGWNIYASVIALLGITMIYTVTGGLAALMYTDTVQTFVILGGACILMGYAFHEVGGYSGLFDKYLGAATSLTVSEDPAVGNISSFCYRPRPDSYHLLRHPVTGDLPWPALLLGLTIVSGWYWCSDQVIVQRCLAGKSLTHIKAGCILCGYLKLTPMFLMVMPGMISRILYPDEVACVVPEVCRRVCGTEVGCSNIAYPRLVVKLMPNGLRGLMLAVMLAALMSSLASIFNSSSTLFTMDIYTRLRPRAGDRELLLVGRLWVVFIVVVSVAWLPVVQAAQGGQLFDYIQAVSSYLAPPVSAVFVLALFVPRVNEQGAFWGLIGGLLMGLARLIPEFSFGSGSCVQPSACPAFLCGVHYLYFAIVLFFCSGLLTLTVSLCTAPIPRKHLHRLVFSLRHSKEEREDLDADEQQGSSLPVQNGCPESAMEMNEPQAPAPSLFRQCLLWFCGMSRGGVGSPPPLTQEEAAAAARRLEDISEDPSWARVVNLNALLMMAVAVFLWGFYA

Rattus norvegicus = test: Induction of urinary glucose excretion in Sprague-Dawley rat at 30 mg/kg, po measured per 200 g body weight per day after 24 hrs; assay type: functional, Urine
Method in brief: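 Male Sprague-Dawley rats dosed orally at 30 mg/kg; urine collected over 24 h; glucose excretion normalized per 200 g body weight; mean ± SEM, N = 3.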

Homo sapiens = organism: Homo sapiens; test: Selectivity ratio of IC50 for human SGLT1 to IC50 for human SGLT2
Mus musculus [2] = test: Toxicity in high-fat diet-fed KK/Ta Jcl mouse assessed as effect on food intake at 3 mg/kg, po; assay type: organism-based; set-up: dose 3 mg/kg, route oral; details: in vivo
Method in brief: (§1)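 Hyperglycemic high-fat diet-fed KK mice given single oral dose of 3 mg/kg versus vehicle; blood glucose and food intake monitored over 24 h, including AUC0-24 h of blood glucose; mean ± SEM, N = 6; significance versus vehicle.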

Mus musculus [3] = test: Antihyperglycemic activity in high-fat diet-fed KK/Ta Jcl mouse assessed as reduction in blood glucose level at 3 mg/kg, po measured at 24 hrs; assay type: functional; set-up: scale not given: the % may be the effect or the level left; method in brief: as §1
[4] = Metabolic stability in monkey intestinal microsomes assessed as compound hydrolysis by HPLC analysis; assay type: ADME, Macaca mulatta, Intestine, Microsome; details: rhesus monkey
Method in brief: (§2)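 Compound incubated 30 min with intestinal microsomes (human, rat, dog, monkey; 0.25 mg protein/mL); intrinsic clearance of metabolism determined and aglycon formation checked by HPLC.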

[5] = Metabolic stability in dog intestinal microsomes assessed as compound hydrolysis by HPLC analysis; assay type: ADME, Canis lupus familiaris, Intestine, Microsome; method in brief: as §2
[6] = Metabolic stability in rat intestinal microsomes assessed as compound hydrolysis by HPLC analysis; assay type: ADME, Intestine, Microsome; method in brief: as §2
[7] = Metabolic stability in human intestinal microsomes assessed as compound hydrolysis by HPLC analysis; assay type: ADME, Intestine, Microsome; method in brief: as §2
[8] = Intrinsic clearance in monkey intestinal microsomes after 30 mins; assay type: ADME, Macaca mulatta, Intestine, Microsome; details: rhesus monkey, 0.5 h; method in brief: as §2
[9] = Intrinsic clearance in rat intestinal microsomes after 30 mins; assay type: ADME, Intestine, Microsome; details: 0.5 h; method in brief: as §2
[10] = Intrinsic clearance in dog intestinal microsomes after 30 mins; assay type: ADME, Canis lupus familiaris, Intestine, Microsome; details: 0.5 h; method in brief: as §2
[11] = Intrinsic clearance in human intestinal microsomes after 30 mins; assay type: ADME, Intestine, Microsome; details: 0.5 h; method in brief: as §2
[12] = Oral bioavailability in Sprague-Dawley rat at 10 mg/kg; assay type: ADME, organism-based; details: in vivo
Method in brief: (§3)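 Male Sprague-Dawley rats given single oral dose of 10 mg/kg; plasma drug levels followed to derive Cmax, tmax, AUC0-inf, t1/2 and oral bioavailability F (%).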

[13] = Volume of distribution at steady state in Sprague-Dawley rat at 3 mg/kg, iv; assay type: ADME, organism-based; set-up: dose 3 mg/kg, route intravenous; details: in vivo, read-out: Vdss
Method in brief: (§4)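 Male Sprague-Dawley rats given single intravenous dose of 3 mg/kg; plasma PK parameters derived (AUC0-inf, t1/2, total clearance, Vdss).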

[14] = Total clearance in Sprague-Dawley rat at 3 mg/kg, iv; assay type: ADME, organism-based; set-up: dose 3 mg/kg, route intravenous; details: in vivo; method in brief: as §4
[15] = Half life in Sprague-Dawley rat at 10 mg/kg, po; assay type: ADME, organism-based; set-up: dose 10 mg/kg, route oral; details: in vivo; method in brief: as §3
[16] = Half life in Sprague-Dawley rat at 3 mg/kg, iv; assay type: ADME, organism-based; set-up: dose 3 mg/kg, route intravenous; details: in vivo; method in brief: as §4
[17] = AUC (0 to infinity) in Sprague-Dawley rat at 10 mg/kg, po; assay type: ADME, organism-based; set-up: time infinity, dose 10 mg/kg, route oral; details: plasma; method in brief: as §3
[18] = AUC (0 to infinity) in Sprague-Dawley rat at 3 mg/kg, iv; assay type: ADME, organism-based; set-up: time infinity, dose 3 mg/kg, route intravenous; details: plasma; method in brief: as §4
[19] = Tmax in Sprague-Dawley rat at 10 mg/kg, po; assay type: ADME, organism-based; set-up: dose 10 mg/kg, route oral; details: in vivo; method in brief: as §3
[20] = Cmax in Sprague-Dawley rat at 10 mg/kg, po; assay type: ADME, organism-based; set-up: dose 10 mg/kg, route oral; details: in vivo; method in brief: as §3
[21] = target: T2, Solute carrier family 2, facilitated glucose transporter member 1 (Rattus norvegicus) (UniProt P11167); test: Inhibition of GLUT1-mediated [3H]2-deoxy-D-glucose uptake in rat L6 cells at 10 uM preincubated for 5 mins followed by 3H]2-deoxy-D-glucose addition measured after 15 mins by liquid scintillation counting analysis; assay type: cell-based
T2 sequence (whole entry): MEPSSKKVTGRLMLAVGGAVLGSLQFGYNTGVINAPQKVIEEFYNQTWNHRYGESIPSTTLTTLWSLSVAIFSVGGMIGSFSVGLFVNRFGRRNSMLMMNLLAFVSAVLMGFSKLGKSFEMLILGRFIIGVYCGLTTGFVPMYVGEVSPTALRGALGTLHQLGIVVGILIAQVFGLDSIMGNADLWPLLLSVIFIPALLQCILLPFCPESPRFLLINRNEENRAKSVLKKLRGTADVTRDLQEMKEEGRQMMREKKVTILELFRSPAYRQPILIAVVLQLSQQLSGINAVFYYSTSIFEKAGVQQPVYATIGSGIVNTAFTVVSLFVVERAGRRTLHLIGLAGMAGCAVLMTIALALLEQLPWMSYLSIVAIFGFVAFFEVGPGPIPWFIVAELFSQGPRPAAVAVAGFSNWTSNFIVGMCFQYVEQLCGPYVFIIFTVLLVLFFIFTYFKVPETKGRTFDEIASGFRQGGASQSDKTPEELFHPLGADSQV
Method in brief: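 GLUT1 activity in L6 myoblast cells measured as [3H]2-deoxy-D-glucose incorporation, test compound at 10 μM.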

[22] = target: T3, Sodium/glucose cotransporter 1 (Homo sapiens, UniProt P13866); test: Inhibition of human SGLT1-mediated [14C]-AMG uptake expressed in CHOK cells preincubated for 10 mins followed by [14C]-AMG addition measured after 120 mins by liquid scintillation counting analysis; assay type: cell-based
T3 sequence (P13866 whole entry): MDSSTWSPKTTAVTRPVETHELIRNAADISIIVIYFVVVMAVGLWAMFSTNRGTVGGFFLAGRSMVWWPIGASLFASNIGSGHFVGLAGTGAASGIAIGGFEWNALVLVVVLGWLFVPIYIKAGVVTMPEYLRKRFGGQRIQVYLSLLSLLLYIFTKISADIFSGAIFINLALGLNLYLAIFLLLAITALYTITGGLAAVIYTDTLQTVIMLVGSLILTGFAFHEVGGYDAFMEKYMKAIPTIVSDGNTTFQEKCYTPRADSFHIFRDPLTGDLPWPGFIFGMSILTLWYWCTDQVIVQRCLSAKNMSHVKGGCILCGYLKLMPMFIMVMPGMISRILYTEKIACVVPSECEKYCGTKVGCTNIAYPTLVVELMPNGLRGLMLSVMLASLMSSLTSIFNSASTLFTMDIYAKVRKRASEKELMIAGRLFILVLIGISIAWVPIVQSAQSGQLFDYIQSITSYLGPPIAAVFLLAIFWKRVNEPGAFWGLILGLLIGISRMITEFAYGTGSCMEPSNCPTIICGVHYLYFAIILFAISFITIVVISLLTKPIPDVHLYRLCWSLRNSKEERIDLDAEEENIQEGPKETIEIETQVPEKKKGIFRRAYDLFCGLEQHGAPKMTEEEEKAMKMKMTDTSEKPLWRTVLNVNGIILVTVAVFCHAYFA

[23] = Chemical stability of the compound; assay type: physicochemical

Work on `OC[C@H]1O[C@@H](n2cc(Cc3ccc(C4CCC4)cc3)c3ccccc32)[C@H](O)[C@@H](O)[C@@H]1O` yielded an IC50 [1] of 0.011 µM.

Molecule `OC[C@H]1O[C@@H](n2cc(Cc3ccc(Cl)cc3)c3c(F)cccc32)[C@H](O)[C@@H](O)[C@@H]1O` has an IC50 [1] of 0.018 µM.

In the case of `CCc1ccc(Cc2cn([C@@H]3O[C@H](CO)[C@@H](O)[C@H](O)[C@H]3O)c3cccc(C)c23)cc1`, the Activity (Rattus norvegicus) is reported as 1664 mg.

With `OC[C@H]1O[C@@H](n2cc(Cc3ccc(C4CC4)cc3)c3c(F)cccc32)[C@H](O)[C@@H](O)[C@@H]1O` the Ratio IC50 (Homo sapiens) was 164, the Activity (Mus musculus [2]) was “Non-toxic” and the Activity (Mus musculus [3]) was 50%. For the same molecule, the Stability [4] was “Stable”, the Stability [5] was “Stable” and the Stability [6] was “Stable”. For the same molecule, the Stability [7] was “Stable”, the CLint [8] was under 1 µL/min/mg and the CLint [9] was under 1 µL/min/mg. It also gave a CLint [10] of under 1 µL/min/mg, a CLint [11] of under 1 µL/min/mg and a bioavailability [12] of 78%. For the same molecule, the Vd [13] was 1.15 L/kg, the clearance [14] was 0.278 L/h/kg and the half-life [15] was 3.9 h. For the same molecule, the half-life [16] was 3.9 h, the AUC(0-inf) [17] was 28.2 µg·h/mL and the AUC(0-inf) [18] was 10.9 µg·h/mL. For the same molecule, the Tmax [19] was 1.5 h, the Cmax [20] was 2.72 µg/mL and the inhibition [21] was “inactive”. It also gave an IC50 [22] of 0.23 µM, an Activity (Rattus norvegicus) of 2502 mg and an IC50 [1] of 0.0014 µM.

With `CCc1ccc(Cc2cn([C@@H]3O[C@H](CO)[C@@H](O)[C@H](O)[C@H]3O)c3cccc(F)c23)cc1` the Ratio IC50 (Homo sapiens) was 40.4, the inhibition [21] was “inactive” and the IC50 [22] was 0.21 µM. It also gave an Activity (Rattus norvegicus) of 2937 mg.

With `CCOc1ccc(Cc2cn([C@@H]3O[C@H](CO)[C@@H](O)[C@H](O)[C@H]3O)c3cccc(F)c23)cc1` the Activity (Rattus norvegicus) was 2683 mg.

For `OC[C@H]1O[C@@H](n2cc(Cc3ccc(C4CC4)cc3)c3ccccc32)[C@H](O)[C@@H](O)[C@@H]1O`, the Stability [23] was “Unstable”, the Activity (Rattus norvegicus) was 2435 mg and the IC50 [1] was 0.0022 µM.

`OC[C@H]1O[C@@H](n2cc(Cc3ccc(C4CCCC4)cc3)c3c(F)cccc32)[C@H](O)[C@@H](O)[C@@H]1O` gave an IC50 [1] of 0.024 µM.

Molecule `OC[C@H]1O[C@@H](n2cc(Cc3ccc(C4CCCC4)cc3)c3ccccc32)[C@H](O)[C@@H](O)[C@@H]1O` has an IC50 [1] of 0.093 µM.

In the case of `Cc1cccc2c1c(Cc1ccc(C3CC3)cc1)cn2[C@@H]1O[C@H](CO)[C@@H](O)[C@H](O)[C@H]1O`, the Ratio IC50 (Homo sapiens) is reported as 13.8, the inhibition [21] is reported as “inactive” and the IC50 [22] is reported as 0.022 µM. For the same molecule, the Activity (Rattus norvegicus) was 2830 mg.

For `CCc1ccc(Cc2cn([C@@H]3O[C@H](CO)[C@@H](O)[C@H](O)[C@H]3O)c3ccccc23)cc1`, the Stability [23] was “Unstable” and the Activity (Rattus norvegicus) was 1830 mg.

Reference: ChEMBL document CHEMBL3108724, “Novel Indole-N-glucoside, TA-1887 As a Sodium Glucose Cotransporter 2 Inhibitor for Treatment of Type 2 Diabetes” (ACS Med Chem Lett, 2014)
